Reference: ChEMBL document CHEMBL4373637, “Synthesis of bicyclic 1,4-thiazepines as novel anti-Trypanosoma brucei brucei agents” (Medchemcomm, 2019)
pEC50: −log10 of the molar value.

What was measured:
[1] = molecular target: T1, Thioredoxin glutathione reductase (Echinococcus granulosus) (UniProt Q869D7); experiment: Inhibition of wild type recombinant Echinococcus granulosus TGR at 50 uM preincubated for NADPH followed by compound addition and measured after 3 mins by spectrophotometric analysis relative to control
T1 sequence (whole entry): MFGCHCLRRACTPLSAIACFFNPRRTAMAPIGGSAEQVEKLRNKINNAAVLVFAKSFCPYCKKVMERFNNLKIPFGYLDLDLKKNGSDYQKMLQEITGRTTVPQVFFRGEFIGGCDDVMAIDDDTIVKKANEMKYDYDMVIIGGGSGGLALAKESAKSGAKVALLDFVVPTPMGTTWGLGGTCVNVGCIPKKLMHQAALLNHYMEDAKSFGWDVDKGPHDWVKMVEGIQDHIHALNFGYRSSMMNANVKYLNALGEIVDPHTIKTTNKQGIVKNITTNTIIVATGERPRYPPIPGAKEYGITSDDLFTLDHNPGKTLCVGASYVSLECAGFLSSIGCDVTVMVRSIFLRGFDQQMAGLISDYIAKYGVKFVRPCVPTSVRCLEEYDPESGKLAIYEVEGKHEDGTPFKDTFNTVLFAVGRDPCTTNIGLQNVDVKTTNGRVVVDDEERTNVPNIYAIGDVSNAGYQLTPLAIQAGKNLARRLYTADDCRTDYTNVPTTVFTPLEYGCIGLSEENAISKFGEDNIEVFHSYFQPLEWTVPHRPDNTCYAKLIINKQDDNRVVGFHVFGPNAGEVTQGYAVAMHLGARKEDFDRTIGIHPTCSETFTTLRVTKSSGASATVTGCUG
Method in brief: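 Recombinant wild-type E. granulosus TGR (1 nM) in 50 mM phosphate, 1 mM EDTA, pH 7, with 100 µM NADPH. Enzyme was preincubated for 3 min with NADPH and inhibitor at 50 µM (from a 100 mM DMSO stock). The reaction was started with 5 mM DTNB, and TNB formation was followed at 412 nm for 3 min. Runs were in duplicate, with controls lacking enzyme and lacking inhibitor.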

[2] = test system: Trypanosoma brucei brucei; experiment: Antitrypanosomal activity against Trypanosoma brucei brucei 427 assessed as parasite death at 30 uM after 24 hrs by PI-staining based flow cytometry analysis relative to control; type: functional
Method in brief: (§1)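 Bloodstream-form T. b. brucei strain 427 grown in HMI-9 with 10% FBS at 37 °C and 5% CO2. Exponential-phase parasites were seeded at 5 x 10⁵/mL and given compound from DMSO stocks, alongside 1% DMSO and nifurtimox control wells. After 24 h, aliquots were diluted into PBS with 1% glucose (pH 7.4) and propidium iodide and counted by flow cytometry (ex 488 nm). Viability (%) = 100 × cells treated / cells in DMSO control.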

Caenorhabditis elegans = experiment: Antiparasitic activity against Caenorhabditis elegans assessed as inhibition of parasite motility at 100 uM after 17.5 hrs by motility assay relative to control; type: functional
Method in brief: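 About 80 synchronized L4 worms per well in K buffer with 0.015% BSA. Motility was first recorded for 30 min to set 100%. Compound was then added at 100 µM in 1% DMSO, and motility was tracked automatically for 17.5 h. Mean motility at the final time was compared with 1% DMSO control wells. Eight replicates.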

[3] = test system: Nippostrongylus brasiliensis; experiment: Antiparasitic activity against Nippostrongylus brasiliensis L4 assessed as parasite death at 20 uM relative to control; type: functional
J774 = experiment: Cytotoxicity against mouse J774 cells assessed as reduction in cell viability after 24 hrs by WST-1 assay; type: cell-based; conditions: J774, 24 h
Method in brief: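 Mouse J774 macrophages grown in DMEM with 10% FCS at 37 °C and 5% CO2. Viability was read with WST-1 at 6 concentrations, in triplicate, and expressed relative to the DMSO-treated control.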

[4] = Selectivity index, ratio of EC50 for mouse J774 cells to EC50 for antitrypanosomal activity against Trypanosoma brucei brucei 427; type: toxicity; conditions: read-out: Ratio EC50
[5] = test system: Trypanosoma brucei brucei; experiment: Antitrypanosomal activity against Trypanosoma brucei brucei 427 assessed as parasite death at 5 uM after 24 hrs by PI-staining based flow cytometry analysis relative to control; type: functional; method in brief: as §1
[6] = test system: Trypanosoma brucei brucei; experiment: Antitrypanosomal activity against Trypanosoma brucei brucei 427 assessed as parasite death after 24 hrs by PI-staining based flow cytometry analysis; type: functional, organism-based; conditions: Trypanosoma brucei, 427, 24 h
Method in brief: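 Bloodstream-form T. b. brucei 427, cell line 449, carrying a redox biosensor, grown in HMI-9 with 10% FBS at 37 °C and 5% CO2. Exponential-phase cells at 5 x 10^5/mL were exposed to compound for 24 h; the control was 1% DMSO. Cells were then diluted into PBS with 1% glucose (pH 7.4) and propidium iodide, and analysed by flow cytometry (ex 488 nm). Viability was expressed as % of DMSO-control cell number.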

Structure (SMILES)	inhibition [1] [%]	Activity [2] [%]	inhibition at 100 µM (Caenorhabditis elegans) [%]	Activity [3] [%]	pEC50 (J774)	selectivity ratio [4]	Activity [5] [%]	pEC50 [6]
CCOC(=O)C1=C(C(=O)OCC)C2CSC(CS1)N2Cc1ccccc1 (stereo not drawn)	0	98.8	20	5.9	3.70	10	3.5	4.72
O=C(OCc1c(-c2ccccc2)no[n+]1[O-])C1=C(C(=O)c2ccc(Cl)cc2)C2CSC(CS1)N2Cc1ccccc1 (stereo not drawn)	0	97.7			5.51	1.2	89.4	5.60
CC1CS(=O)(=O)CCN1/N=C/c1ccc([N+](=O)[O-])o1 (stereo not drawn) [NIFURTIMOX]					3.82	10		
CCOC(=O)C1=C(C(=O)OCC)C2CSC(CS1)N2Cc1ccc(OC)cc1 (stereo not drawn)	36	97.7	50	13.8	< 3.70	> 11	3	4.74
CCCSc1ccc2[nH]c(NC(=O)OC)nc2c1 [ALBENDAZOLE]				100				
COC(=O)C1=C(C(=O)c2ccc(Cl)cc2)C2CSC(CS1)N2Cc1ccccc1 (stereo not drawn)	0	57.5	51	20.5			3.4	
O=C(OCc1c(-c2ccccc2)no[n+]1[O-])C1=C(C(=O)OCc2c(-c3ccccc3)no[n+]2[O-])C2CSC(CS1)N2Cc1ccccc1 (stereo not drawn)		23.3					12.2	
CCOC(=O)C1=C(C(=O)OCC)C2CSC(CS1)N2CCCC(=O)OCc1c(-c2ccccc2)no[n+]1[O-] (stereo not drawn)	0	97.8	22		< 3.70	> 71	60.4	5.55
CCOC(=O)C1=C(C(=O)OCC)C2CSC(CS1)N2Cc1ccc(F)cc1 (stereo not drawn)	41	99.4	26	47.6	4.19	3.6	12.7	4.75
CCOC(=O)C1=C(C(=O)OCC)C2CSC(CS1)N2Cc1ccc(Cl)cc1 (stereo not drawn)	0	97.3	37	17.1	< 3.70	> 25	2.4	5.10
COC(=O)C1=C(C(=O)c2ccc(Cl)cc2)C2CSC(CS1)N2CCO (stereo not drawn)	0	3.6	18	20.6			1.8	
COC(=O)C1=C(C(=O)c2ccc(Cl)cc2)C2CSC(CS1)N2Cc1ccc(OC)cc1 (stereo not drawn)	29	95.9	3	27.6	5.01	0.6	0	4.79
